This passage reports logP, IC50 and Selectivity results from ChEMBL document CHEMBL1134450, “Solid-phase synthesis of a nonpeptide RGD mimetic library: new selective alphavbeta3 integrin antagonists” (J Med Chem, 2001).

The nature of series [1]: Partition coefficient (logP). In kind it is physicochemical. Particulars: octanol/water.
For the next series, the target named is Integrin alpha-V/beta-3 (Homo sapiens, UniProt P05106+P06756). In words: Inhibitory activity against vitronectin receptor (alpha V beta 3). It is filed as protein-complex assay. An outline of the steps: (§1)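 Solid-phase competition binding. αvβ3 was recombinant, from baculovirus, purified on LM609 antibody column, paired with biotinylated human vitronectin. αIIbβ3 was paired with biotinylated human fibrinogen. Integrins coated at 1 µg/mL, blocked, then compounds serially diluted and co-incubated with ligand (1 µg/mL), 37 °C, 3 h. Read-out was alkaline-phosphatase anti-biotin.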

The target in series [2] is Integrin alpha-IIb/beta-3 (Homo sapiens, UniProt P05106+P08514). In words: Inhibitory activity against alpha IIb beta 3 integrin. In kind it is protein-complex assay. An outline of the steps: as §1
For series [3], the target named is Integrin alpha-V/beta-3 and alpha-IIb/beta 3 (Homo sapiens) (UniProt P05106+P06756+P08514). In words: Selectivity designates the quotient of affinities to integrins alpha v beta-3 and alpha IIb beta3. It is filed as protein assay. An outline of the steps:
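Quotient of IC50 values from the immobilized-integrin competition assays: αvβ3 against biotinylated vitronectin and αIIbβ3 against biotinylated fibrinogen. Ligand at 1 µg/mL, 37 °C, 3 h, anti-biotin alkaline-phosphatase detection. IC50 came from sigmoid fits of triplicates.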

Where a SMILES comes first, the peptide text is derived from it. [ ]: non-standard residue; d: D form. NMeF = CN[C@@H](Cc1ccccc1)C(=O)O; azaGly = NNC(=O)O

Sequence of Integrin alpha-V/beta-3 (P05106 27-788 limits assumed): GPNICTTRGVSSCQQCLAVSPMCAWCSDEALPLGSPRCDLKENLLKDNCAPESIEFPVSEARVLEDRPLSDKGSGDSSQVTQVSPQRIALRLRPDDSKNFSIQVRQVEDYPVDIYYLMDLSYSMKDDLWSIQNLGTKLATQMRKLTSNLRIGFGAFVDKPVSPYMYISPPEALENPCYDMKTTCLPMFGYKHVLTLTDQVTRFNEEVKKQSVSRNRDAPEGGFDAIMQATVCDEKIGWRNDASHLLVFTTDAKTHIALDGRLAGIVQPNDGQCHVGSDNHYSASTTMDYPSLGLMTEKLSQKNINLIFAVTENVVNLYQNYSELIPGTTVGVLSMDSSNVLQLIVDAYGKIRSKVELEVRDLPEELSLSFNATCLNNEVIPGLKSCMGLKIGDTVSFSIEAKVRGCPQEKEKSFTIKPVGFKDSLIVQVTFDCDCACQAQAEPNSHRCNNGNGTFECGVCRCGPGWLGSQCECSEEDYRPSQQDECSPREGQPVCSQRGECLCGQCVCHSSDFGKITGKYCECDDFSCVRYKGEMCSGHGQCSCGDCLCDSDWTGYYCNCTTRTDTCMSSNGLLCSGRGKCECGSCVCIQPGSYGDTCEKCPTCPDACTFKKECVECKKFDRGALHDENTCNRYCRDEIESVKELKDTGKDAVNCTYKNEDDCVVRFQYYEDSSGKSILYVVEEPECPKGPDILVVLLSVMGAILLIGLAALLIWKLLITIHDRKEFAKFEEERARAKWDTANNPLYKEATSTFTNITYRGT
Sequence of Integrin alpha-V/beta-3 (P06756 31-889 limits assumed): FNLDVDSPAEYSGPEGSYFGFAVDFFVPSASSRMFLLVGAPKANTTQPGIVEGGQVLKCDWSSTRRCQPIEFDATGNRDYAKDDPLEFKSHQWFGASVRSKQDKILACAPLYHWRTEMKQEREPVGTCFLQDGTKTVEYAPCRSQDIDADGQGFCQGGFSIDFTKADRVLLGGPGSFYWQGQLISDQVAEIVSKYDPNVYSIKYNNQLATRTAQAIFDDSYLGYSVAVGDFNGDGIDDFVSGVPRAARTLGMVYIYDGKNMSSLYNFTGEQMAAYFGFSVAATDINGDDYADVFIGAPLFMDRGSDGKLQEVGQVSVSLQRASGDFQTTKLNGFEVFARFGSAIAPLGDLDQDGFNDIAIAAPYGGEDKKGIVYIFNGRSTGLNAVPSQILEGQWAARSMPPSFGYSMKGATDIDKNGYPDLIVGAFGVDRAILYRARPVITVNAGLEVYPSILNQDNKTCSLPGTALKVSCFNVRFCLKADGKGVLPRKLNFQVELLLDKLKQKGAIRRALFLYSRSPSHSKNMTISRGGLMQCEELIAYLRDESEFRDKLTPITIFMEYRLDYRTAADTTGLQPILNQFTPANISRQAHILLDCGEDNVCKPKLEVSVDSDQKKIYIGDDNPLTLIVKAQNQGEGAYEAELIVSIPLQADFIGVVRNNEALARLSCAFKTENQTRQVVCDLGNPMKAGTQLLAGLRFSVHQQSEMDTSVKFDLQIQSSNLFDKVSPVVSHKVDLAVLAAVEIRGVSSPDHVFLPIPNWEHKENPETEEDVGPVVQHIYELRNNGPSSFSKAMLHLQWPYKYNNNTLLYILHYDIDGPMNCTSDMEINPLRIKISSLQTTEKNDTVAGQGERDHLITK
Sequence of Integrin alpha-V/beta-3 (P06756 891-1048 limits assumed): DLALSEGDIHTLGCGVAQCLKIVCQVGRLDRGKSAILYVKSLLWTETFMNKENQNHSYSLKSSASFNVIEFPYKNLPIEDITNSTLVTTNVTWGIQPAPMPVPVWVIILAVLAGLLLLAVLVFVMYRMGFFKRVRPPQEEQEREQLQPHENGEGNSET
Sequence of Integrin alpha-IIb/beta-3 (P05106 27-788 limits assumed): as the sequence (P05106 27-788 limits assumed) above
Sequence of Integrin alpha-IIb/beta-3 (P08514 32-887 limits assumed): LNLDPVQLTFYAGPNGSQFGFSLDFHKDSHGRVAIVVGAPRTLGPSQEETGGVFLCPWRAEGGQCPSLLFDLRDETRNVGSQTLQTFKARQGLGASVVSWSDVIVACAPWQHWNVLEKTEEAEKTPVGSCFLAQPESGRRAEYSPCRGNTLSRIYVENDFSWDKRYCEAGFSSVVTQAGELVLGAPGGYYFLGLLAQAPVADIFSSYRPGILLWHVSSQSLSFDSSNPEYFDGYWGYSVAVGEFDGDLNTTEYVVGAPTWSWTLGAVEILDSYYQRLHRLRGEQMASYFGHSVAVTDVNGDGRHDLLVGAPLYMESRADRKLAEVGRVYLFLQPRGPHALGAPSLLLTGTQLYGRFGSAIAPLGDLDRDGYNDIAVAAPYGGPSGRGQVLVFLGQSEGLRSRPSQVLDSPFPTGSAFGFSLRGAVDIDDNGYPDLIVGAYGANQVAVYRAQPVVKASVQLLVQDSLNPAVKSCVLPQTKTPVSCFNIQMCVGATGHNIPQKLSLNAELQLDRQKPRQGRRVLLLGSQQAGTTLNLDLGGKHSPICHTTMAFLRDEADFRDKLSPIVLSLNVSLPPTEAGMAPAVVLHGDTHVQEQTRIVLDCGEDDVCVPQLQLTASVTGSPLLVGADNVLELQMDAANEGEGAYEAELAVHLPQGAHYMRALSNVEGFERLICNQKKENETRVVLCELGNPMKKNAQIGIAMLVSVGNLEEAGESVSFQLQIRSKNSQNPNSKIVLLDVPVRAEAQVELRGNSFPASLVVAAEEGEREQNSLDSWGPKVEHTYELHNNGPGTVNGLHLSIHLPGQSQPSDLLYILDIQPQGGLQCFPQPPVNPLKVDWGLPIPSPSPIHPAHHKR
Sequence of Integrin alpha-IIb/beta-3 (P08514 891-1039 limits assumed): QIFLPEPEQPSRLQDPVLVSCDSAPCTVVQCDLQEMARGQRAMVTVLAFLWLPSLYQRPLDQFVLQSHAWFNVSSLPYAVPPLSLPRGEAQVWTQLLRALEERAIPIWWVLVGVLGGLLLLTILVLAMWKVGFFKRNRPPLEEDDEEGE

In general, logP refers to the decadic logarithm of the partition coefficient of the neutral form, usually between octanol and water. The low end stands for a more hydrophilic compound, the high end for a more lipophilic compound. For orientation: IC50 means the concentration that gives 50% inhibition. Read a high IC50 as a need for much substance. Turning to `COc1ccc(C(CC(=O)O)CC(=O)NNC(=O)CCCCNc2cc(C)ccn2)cc1` (stereo unspecified), in series [1], the logP was determined as 1.94. The figures for the half-inhibitory concentration (IC50) (at Integrin alpha-V/beta-3; in series [2]) were 22 nM and above 10000 nM, respectively.
For the compound `CC(=N)Nc1cccc(C(=O)NNC(=O)CC(CC(=O)O)c2ccc(-c3ccccc3)cc2)c1` (stereo unspecified), the logP in series [1] was found to be 3.11. The IC50 against Integrin alpha-V/beta-3 is 26 nM; in series [2] it was above 1000 nM.
For `COc1ccc(C(CC(=O)O)CC(=O)NNC(=O)c2cccc(N=C(C)N)c2)cc1` (stereo unspecified), in that order: 1.31, 37 nM and above 1000 nM.
The compound `NC(N)=Nc1cccc(C(=O)NNC(=O)NC(CC(=O)O)c2cccc3ccccc23)c1` (stereo unspecified) registered a logP in series [1] of 1.7. The results for the IC50 (against Integrin alpha-V/beta-3; in series [2]) were 27 nM and above 10000 nM, respectively.
As for `CC(C)[C@@H]1NC(=O)[C@H](CCCN=C(N)N)NC(=O)NNC(=O)[C@H](CC(=O)O)NC(=O)[C@H](Cc2ccccc2)N(C)C1=O` (cyclo(D[azaGly]RV[NMeF])), the Selectivity in series [3] was determined as 270.
`Cc1ccnc(NCCCCC(=O)NNC(=O)CC(CC(=O)O)c2ccc(F)cc2)c1` (stereo unspecified) showed a logP in series [1] of 2.23. This compound also gave an IC50 against Integrin alpha-V/beta-3 of 35 nM.
For the compound `N=C(N)Nc1cccc(C(=O)NNC(=O)NC(CC(=O)O)c2ccc(Br)cc2)c1` (stereo unspecified), the logP in series [1] turned out to be 1.53. Moreover, the 50% inhibitory concentration (IC50) was 1 nM on Integrin alpha-V/beta-3 and above 1000 nM in series [2].
For `NC(=O)C(CC(=O)O)NC(=O)NNC(=O)c1cccc(N=C(N)N)c1` (stereo unspecified), in that order: -2.42, 150 nM and above 10000 nM.
As to `N=C(N)NCCCCC(=O)NNC(=O)NC(CC(=O)O)c1ccccc1` (stereo unspecified), in series [1], the lipophilicity (logP) is -0.26. The 50% inhibitory concentration (IC50) on Integrin alpha-V/beta-3 worked out at 40 nM; in series [2], 1000 nM.
As for `CC(=N)Nc1cccc(C(=O)NNC(=O)CC(CC(=O)O)c2ccc(F)cc2)c1` (stereo unspecified), in series [1], the logP is 1.6. The IC50 is 160 nM at Integrin alpha-V/beta-3 and above 1000 nM in series [2].
In turn, `N=C(N)Nc1cccc(C(=O)NNC(=O)CC(CC(=O)O)c2ccc(F)cc2)c1` (stereo unspecified) came in with a log partition coefficient (logP) in series [1] of 1.28. Moreover, the half-maximal inhibitory concentration (IC50) against Integrin alpha-V/beta-3 is 4 nM; in series [2] it was above 1000 nM.
Compound `N=C(N)Nc1cccc(C(=O)NNC(=O)CC(CC(=O)O)c2ccc(Br)cc2)c1` (stereo unspecified) returned a log partition coefficient (logP) in series [1] of 1.95. The 50% inhibitory concentration (IC50) on Integrin alpha-V/beta-3 is 2 nM; in series [2], above 1000 nM.
Consider `Cc1ccnc(NCCCCC(=O)NNC(=O)NC(CC(=O)O)c2cccc3ccccc23)c1` (stereo unspecified), for which the logP in series [1] was 2.64. This compound registered a half-maximal inhibitory concentration (IC50) at Integrin alpha-V/beta-3 of 140 nM.
As to `COc1ccc(C(CC(=O)O)NC(=O)NNC(=O)c2cccc(N=C(N)N)c2)cc1` (stereo unspecified), the logP in series [1] stood at 0.58. Further, the IC50 against Integrin alpha-V/beta-3 is 0.9 nM; in series [2], above 1000 nM.
In turn, `Cc1ccnc(NCCCCC(=O)NNC(=O)NC(CC(=O)O)c2ccc(OC(F)(F)F)cc2)c1` (stereo unspecified) came in with a logP in series [1] of 3.17. This compound also yielded an IC50 against Integrin alpha-V/beta-3 of 130 nM.
In series [1], `N=C(N)Nc1cccc(C(=O)NNC(=O)CC(CC(=O)O)c2ccc(Cl)cc2)c1` (stereo unspecified) displayed a logP of 1.68. Also, the half-inhibitory concentration (IC50) on Integrin alpha-V/beta-3 was 2 nM; in series [2], above 1000 nM.
The compound `CC(C)[C@@H]1NC(=O)[C@H](CCCN=C(N)N)NC(=O)CNC(=O)[C@H](CC(=O)O)NC(=O)[C@H](Cc2ccccc2)N(C)C1=O` (cyclo(DGRV[NMeF])) gave a Selectivity in series [3] of 1460.
For the compound `O=C(O)CC(CC(=O)NNC(=O)c1cccc(Nc2ccccn2)c1)c1cc(Cl)cc(Cl)c1` (stereo unspecified), the logP in series [1] amounted to 3.54. The compound also came in with an IC50 at Integrin alpha-V/beta-3 of 210 nM.
In the case of `CC(C)[C@@H]1NC(=O)[C@H](CCCN=C(N)N)NC(=O)CNC(=O)[C@H](CC(=O)O)NC(=O)[C@H](Cc2ccccc2)NC1=O` (cyclo(DGRVF)), in series [3], the Selectivity was determined as 415.
On to `CC(=N)Nc1cccc(C(=O)NNC(=O)CC(CC(=O)O)c2ccc(Cl)cc2)c1` (stereo unspecified), for which the logP in series [1] was found to be 2. Also, the concentration for half-maximal inhibition (IC50) on Integrin alpha-V/beta-3 came out at 160 nM; in series [2] it was 8000 nM.
In series [1], `N=C(N)Nc1cccc(C(=O)NNC(=O)NC(CC(=O)O)c2ccc(Cl)cc2)c1` (stereo unspecified) came in with a lipophilicity (logP) of 1.26. In addition, the 50% inhibitory concentration (IC50) was 0.1 nM on Integrin alpha-V/beta-3 and 5500 nM in series [2].
Taken in the same sequence, the figures for `COc1ccc(C(CC(=O)O)NC(=O)NNC(=O)CCCCNc2cc(C)ccn2)cc1` (stereo unspecified) were 1.52, 42 nM and above 10000 nM.
For `Cc1ccnc(NCCCCC(=O)NNC(=O)CC(CC(=O)O)c2ccccc2)c1` (stereo unspecified), in that order: 2.07, 7 nM and above 10000 nM.
For `N=C(N)Nc1cccc(C(=O)NNC(=O)CC(CC(=O)O)c2cc(Cl)cc(Cl)c2)c1` (stereo unspecified), in that order: 2.24, 2 nM and 1000 nM.
Regarding `CC(=N)Nc1cccc(C(=O)NNC(=O)CC(CC(=O)O)c2ccccc2)c1` (stereo unspecified), the lipophilicity (logP) in series [1] is 1.44. Further, the IC50 on Integrin alpha-V/beta-3 is 23 nM; in series [2] it was above 10000 nM.
`Cc1ccnc(NCCCCC(=O)NNC(=O)CC(CC(=O)O)c2ccc(Cl)cc2)c1` (stereo unspecified) gave a logP in series [1] of 2.63. Moreover, the half-inhibitory concentration (IC50) against Integrin alpha-V/beta-3 was 15 nM.
For `CC(N)=Nc1cccc(C(=O)NNC(=O)CC(CC(=O)O)c2ccc(Br)cc2)c1` (stereo unspecified), the log partition coefficient (logP) in series [1] was found to be 2.27. The concentration for half-maximal inhibition (IC50) against Integrin alpha-V/beta-3 was 40 nM; in series [2], above 1000 nM.
`N=C(N)Nc1cccc(C(=O)NNC(=O)CC(CC(=O)O)c2ccccc2)c1` (stereo unspecified): the logP in series [1] was 1.13. In addition, the figures for the IC50 (against Integrin alpha-V/beta-3; in series [2]) were 15 nM and above 10000 nM, respectively.
Turning to `Cc1ccnc(NCCCCC(=O)NNC(=O)NCCC(=O)O)c1`, the lipophilicity (logP) in series [1] is -0.07. On Integrin alpha-V/beta-3, this compound registered a concentration for half-maximal inhibition (IC50) of 1400 nM.
In the case of `Cc1ccnc(NCCCCC(=O)NNC(=O)NC(CC(=O)O)c2cc(Cl)cc(Cl)c2)c1` (stereo unspecified), the logP in series [1] worked out at 2.76. Also, the IC50 was 80 nM on Integrin alpha-V/beta-3 and above 10000 nM in series [2].
In turn, `NC(N)=Nc1cccc(C(=O)NNC(=O)NC(CC(=O)O)c2cc(Cl)cc(Cl)c2)c1` (stereo unspecified) came in with a logP in series [1] of 1.82. Moreover, the half-inhibitory concentration (IC50) is 1 nM against Integrin alpha-V/beta-3 and above 1000 nM in series [2].
Taken in the same sequence, the figures for `COc1ccc(C(CC(=O)O)CC(=O)NNC(=O)c2cccc(NC(=N)N)c2)cc1` (stereo unspecified) were 1, 1 nM and above 1000 nM.
Compound `N=C(N)Nc1cccc(C(=O)NNC(=O)NC(CC(=O)O)C(N)=O)c1` (stereo unspecified) came in with a Selectivity in series [3] above 70.
`Cc1ccnc(NCCCCC(=O)NNC(=O)NC(CC(=O)O)c2ccc(Cl)cc2)c1` (stereo unspecified) showed a logP in series [1] of 2.2. For the same compound, the IC50 against Integrin alpha-V/beta-3 was 0.3 nM; in series [2] it was 7000 nM.
The compound `NC(N)=Nc1cccc(C(=O)NNC(=O)NC(CC(=O)O)c2ccc(F)cc2)c1` (stereo unspecified) displayed a logP in series [1] of 0.86. The results for the IC50 (on Integrin alpha-V/beta-3; in series [2]) were 6 nM and 1000 nM, respectively.
For `N=C(N)Nc1cccc(C(=O)NNC(=O)NC(CC(=O)O)c2ccccc2)c1` (stereo unspecified), in that order: 0.7, 0.8 nM and 8500 nM.
Taken in the same sequence, the figures for `N=C(N)Nc1cccc(C(=O)NNC(=O)CC(CC(=O)O)c2ccc(-c3ccccc3)cc2)c1` (stereo unspecified) were 2.8, 0.7 nM and 1000 nM.
Compound `Cc1ccnc(NCCCCC(=O)NNC(=O)CC(CC(=O)O)c2ccc(-c3ccccc3)cc2)c1` (stereo unspecified) had a Selectivity in series [3] of 1000. The same compound had an IC50 against Integrin alpha-V/beta-3 of 3 nM.
`CC(=N)Nc1cccc(C(=O)NNC(=O)CC(CC(=O)O)c2cc(Cl)cc(Cl)c2)c1` (stereo unspecified): the log partition coefficient (logP) in series [1] worked out at 2.55. Moreover, the IC50 against Integrin alpha-V/beta-3 was determined as 6 nM.
In series [1], `Cc1ccnc(NCCCCC(=O)NNC(=O)NC(CC(=O)O)c2ccc(F)cc2)c1` (stereo unspecified) showed a logP of 1.8. In addition, the IC50 was 48 nM on Integrin alpha-V/beta-3 and above 10000 nM in series [2].
Turning to `N=C(N)Nc1cccc(C(=O)NNC(=O)NC(CC(=O)O)c2ccc(OC(F)(F)F)cc2)c1` (stereo unspecified), in series [1], the log partition coefficient (logP) is 2.23. The concentration for half-maximal inhibition (IC50) against Integrin alpha-V/beta-3 is 3 nM; in series [2] it was above 1000 nM.
In turn, `NCCCC[C@H](NC(=O)[C@@H]1CCCN1C(=O)[C@H](CO)NC(=O)[C@H](CC(=O)O)NC(=O)CNC(=O)[C@H](CCCN=C(N)N)NC(=O)CN)C(=O)O` returned a Selectivity in series [3] of 8. In addition, the IC50 at Integrin alpha-V/beta-3 was 1000 nM; in series [2], above 10000 nM.
Consider `Cc1ccnc(NCCCCC(=O)NNC(=O)CC(CC(=O)O)c2ccc(Br)cc2)c1` (stereo unspecified), for which the logP in series [1] is 2.9. For the same compound, the IC50 against Integrin alpha-V/beta-3 came out at 6 nM; in series [2], 9000 nM.
`Cc1ccnc(NCCCCC(=O)NNC(=O)NC(CC(=O)O)c2ccc(Br)cc2)c1` (stereo unspecified) returned a lipophilicity (logP) in series [1] of 2.47. The concentration for half-maximal inhibition (IC50) against Integrin alpha-V/beta-3 turned out to be 7 nM.
For the compound `Cc1ccnc(NCCCCC(=O)NNC(=O)CC(CC(=O)O)c2cc(Cl)cc(Cl)c2)c1` (stereo unspecified), in series [1], the lipophilicity (logP) turned out to be 3.19. Moreover, the IC50 was 9 nM on Integrin alpha-V/beta-3 and above 10000 nM in series [2].
For `Cc1ccnc(NCCCCC(=O)NNC(=O)NC(CC(=O)O)c2ccccc2)c1` (stereo unspecified), in that order: 1.64, 37 nM and above 10000 nM.
